Measured values from ChEMBL document CHEMBL1128569, “N-acyl-2-substituted-1,3-thiazolidines, a new class of non-narcotic antitussive agents: studies leading to the discovery of ethyl 2-[(2-methoxyphenoxy)methyl]-beta-oxothiazolidine-3-propanoate” (J Med Chem, 1995).

Key:
Cavia porcellus [1] = assay: Antitussive activity by inhibition of irritant citric acid aerosol-induced coughing in guinea pig upon oral administration.; assay type: functional
In short: (§1)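 Male guinea pigs (350-400 g) exposed in a box to 7.5% citric acid aerosol for 5 min, and coughs counted as the basal value. Next day, after overnight fasting, animals (6-8/dose) were gavaged with compound in water or 0.5% methyl cellulose (2 mL/kg) 1 h before re-exposure. Activity is the reduction in coughs versus the basal count. ED50 is the dose giving 50% reduction (Cochran and Snedecor).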

[2] = Acute toxicity was determined in mice upon peroral administration; assay type: organism-based; conditions: mouse, in vivo, po
In short: (§2)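 Swiss mice of both sexes, groups of six, dosed by gavage at several doses up to 1000 mg/kg. Compound dissolved in water or suspended in 0.5% carboxymethyl cellulose, 10 mL/kg. Deaths recorded over 1-7 days. LD50 obtained by logit transformation.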

Cavia porcellus [3] = assay: Inhibition of irritant electrically-induced coughing in guinea pig trachea following p.o. administration.; assay type: functional; conditions: po
In short: (§3)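 Guinea pigs under ketamine (10 mg/kg im) and xylazine (3 mg/kg im) anaesthesia, with an electrode wrapped around the trachea about 1.5 cm above the bifurcation and an indifferent electrode on the dorsal skin. Coughs during stimulation counted as the basal value. Groups of 6-8/dose were gavaged with compound in water or 0.5% methyl cellulose (2 mL/kg). Activity is the cough reduction versus basal. ED50 is the dose giving 50% reduction.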

Cavia porcellus [4] = assay: Antitussive activity was evaluated by inhibition of irritant aerosol-induced coughing by (po) administration of 30 mg/kg in guinea pig; assay type: functional; in short: as §1
[5] = Lethality in mice following p.o. administration.; assay type: ADME, organism-based; conditions: mouse, in vivo, po; in short: as §2
Cavia porcellus [6] = assay: Antitussive activity was evaluated by inhibition of irritant citric acid aerosol-induced coughing in guinea pig upon oral administration at 30 mg/kg dose; assay type: functional; in short: as §1
Cavia porcellus [7] = assay: Antitussive activity was evaluated by inhibition of irritant aerosol-induced coughing by (po) administration in guinea pig; assay type: functional; in short: as §1
Cavia porcellus [8] = assay: Antitussive activity was evaluated by inhibition of irritant electrically-induced coughing in guinea pig trachea upon oral administration at 30 mg/kg; assay type: functional; in short: as §3
Cavia porcellus [9] = assay: Antitussive activity was evaluated by inhibition of irritant electrically-induced coughing by (po) administration in guinea pig; assay type: functional; in short: as §3

Row | SMILES | ED50 (Cavia porcellus [1]) | LD50 [2] | other results
1 | COc1ccccc1OCC1SCCN1C(=O)CC(=O)NCc1ccncc1.Cl (stereo unspecified) | 23 mg/kg | 707 mg/kg | ED50 (Cavia porcellus [3]): 13 mg/kg
2 | COc1ccccc1OCC1N(C(=O)CS(C)(=O)=O)CC[S+]1[O-] (stereo unspecified) |  | > 1000 mg/kg | 
3 | CC(=O)SCC(=O)Oc1ccccc1OCC1SCCN1C(=O)CSC(C)=O (stereo unspecified) |  |  | inhibition in vivo at 30 mg/kg (Cavia porcellus [4]): < 20%; LD50 [5]: > 1000 mg/kg
4 | COc1ccccc1OCC1SCCN1C(=O)C[S+](C)[O-] (stereo unspecified) | 25 mg/kg | > 1000 mg/kg | ED50 (Cavia porcellus [3]): 10 mg/kg
5 | O=C(O)[C@@H]1CSC(COc2ccccc2O)N1 (stereo partly specified) |  | > 1000 mg/kg | inhibition in vivo at 30 mg/kg (Cavia porcellus [6]): < 20%
6 | O=C(O)CC(=O)N1CCSC1COc1ccccc1O (stereo unspecified) | 25 mg/kg | 1000 mg/kg | 
7 | COc1ccccc1OCC1SCCN1C(=O)CSC (stereo unspecified) |  |  | ED50 (Cavia porcellus [3]): 21 mg/kg
8 | CCOC(=O)[C@@H]1CSC(COc2ccccc2OC)N1 (stereo partly specified) |  | 757 mg/kg | inhibition in vivo at 30 mg/kg (Cavia porcellus [6]): < 20%
9 | COC(=O)c1ccc(OCC2SCCN2C(=O)Cn2ccnc2)cc1 (stereo unspecified) | 62 mg/kg | > 1000 mg/kg | 
10 | O=C(O)[C@@H]1CSC(CCc2ccccc2O)N1 (stereo partly specified) |  | > 1000 mg/kg | inhibition in vivo at 30 mg/kg (Cavia porcellus [6]): < 20%; ED50 (Cavia porcellus [3]): 45 mg/kg
11 | COc1ccccc1OCC1SCCN1C(=O)CNC(C)=O (stereo unspecified) | 40 mg/kg | > 1000 mg/kg | 
12 | COc1ccccc1OCC1N(C(=O)CC(=O)O)CC[S+]1[O-] (stereo unspecified) | 20 mg/kg | > 1000 mg/kg | 
13 | COc1ccccc1SCC1SCCN1C(=O)CN1CCN(C)CC1 (stereo unspecified) |  |  | inhibition in vivo at 30 mg/kg (Cavia porcellus [6]): < 20%
14 | COc1ccccc1OCC1SCCN1C(=O)COC(C)=O (stereo unspecified) |  | > 1000 mg/kg | ED50 (Cavia porcellus [3]): 25 mg/kg
15 | CCOC(=O)CC(=O)N1CC[S+]([O-])C1COc1ccccc1OC (stereo unspecified) | 27 mg/kg | > 1000 mg/kg | ED50 (Cavia porcellus [3]): 28 mg/kg
16 | COc1ccccc1OCC1SCCN1C(=O)C(C)(C)C(=O)O (stereo unspecified) | 34 mg/kg | > 1000 mg/kg | ED50 (Cavia porcellus [3]): 21 mg/kg
17 | CC(=O)SCC(=O)N1CCSC1COc1ccccc1O (stereo unspecified) |  |  | LD50 [5]: > 1000 mg/kg; ED50 (Cavia porcellus [7]): 60 mg/kg

Row | SMILES | ED50 (Cavia porcellus [1]) | LD50 [2] | other results
18 | CCC(=O)SCC(=O)N1CCSC1COc1ccccc1OC (stereo unspecified) |  |  | inhibition in vivo at 30 mg/kg (Cavia porcellus [4]): < 20%
19 | COc1ccccc1OCC1SCCN1C(=O)Cn1ccnc1 (stereo unspecified) | 50 mg/kg | 966 mg/kg | 
20 | COc1ccccc1OCC1SCCN1C(=O)CSC(=O)c1cccnc1 (stereo unspecified) |  |  | inhibition in vivo at 30 mg/kg (Cavia porcellus [4]): < 20%; LD50 [5]: > 1000 mg/kg
21 | CCOC(=O)C(=O)N1CCSC1COc1ccccc1OC (stereo unspecified) |  | > 1000 mg/kg | inhibition in vivo at 30 mg/kg (Cavia porcellus [6]): < 20%
22 | CCOC(=O)CCC(=O)N1CCSC1COc1ccccc1OC (stereo unspecified) | 24 mg/kg | > 1000 mg/kg | 
23 | Cl.O=C(O)c1ccc(OCC2SCCN2C(=O)Cn2ccnc2)cc1 (stereo unspecified) |  | > 1000 mg/kg | inhibition in vivo at 30 mg/kg (Cavia porcellus [6]): < 20%
24 | COc1ccccc1OCC1SCCN1C(=O)CN1CCN(C)CC1.Cl.Cl (stereo unspecified) |  | 818 mg/kg | inhibition in vivo at 30 mg/kg (Cavia porcellus [8]): < 20%
25 | COc1ccccc1OCC1SCCN1C(=O)CC(=O)N1CCN(C(c2ccc(F)cc2)c2ccc(F)cc2)CC1 (stereo unspecified) | 26 mg/kg | > 1000 mg/kg | ED50 (Cavia porcellus [3]): 32 mg/kg
26 | CC(=O)SCC(=O)N1CCSC1CCc1ccccc1O (stereo unspecified) |  |  | LD50 [5]: > 1000 mg/kg; ED50 (Cavia porcellus [7]): 61 mg/kg
27 | COc1ccc2c3c1O[C@H]1[C@@H](O)C=C[C@H]4[C@@H](C2)N(C)CC[C@@]341.COc1ccc2c3c1O[C@H]1[C@@H](O)C=C[C@H]4[C@@H](C2)N(C)CC[C@@]341.O.O=P(O)(O)O.O=P(O)(O)O [CODEINE PHOSPHATE] |  |  | ED50 (Cavia porcellus [9]): 14 mg/kg; ED50 (Cavia porcellus [7]): 29 mg/kg
28 | COc1ccc(OCC2SCCN2C(=O)CSC(C)=O)cc1 (stereo unspecified) |  |  | ED50 (Cavia porcellus [9]): 19 mg/kg; LD50 [5]: > 1000 mg/kg
29 | COc1ccccc1OCC1SCCN1C(=O)CC(=O)N1CCN(C(c2ccccc2)c2ccccc2)CC1 (stereo unspecified) | 66 mg/kg | > 1000 mg/kg | ED50 (Cavia porcellus [3]): 44 mg/kg
30 | COc1ccccc1SCC1SCCN1C(=O)Cn1ccnc1 (stereo unspecified) |  | 958 mg/kg | inhibition in vivo at 30 mg/kg (Cavia porcellus [6]): < 20%
31 | COc1ccccc1OCC1SCCN1C(=O)CC(=O)NCc1cccnc1.O=C(O)/C=C/C(=O)O (stereo unspecified) | 57 mg/kg | 677 mg/kg | 
32 | CSCC(=O)N1CCSC1COc1ccccc1O (stereo unspecified) |  | > 1000 mg/kg | ED50 (Cavia porcellus [3]): 28 mg/kg
33 | COc1ccccc1OCC1SCCN1C(=O)CC(=O)N1CCN(Cc2ccccc2)CC1.Cl (stereo unspecified) | 41 mg/kg | 681 mg/kg | 
34 | COc1ccccc1OCC1SCCN1C(=O)CC(=O)N1CCN(C)CC1 (stereo unspecified) | 27 mg/kg | 880 mg/kg | 
